Laboratory results from ChEMBL document CHEMBL5715948, “Tubastatin, a selective histone deacetylase 6 inhibitor shows anti-inflammatory and anti-rheumatic effects” (Int Immunopharmacol, 2013).
Active and inactive are the calls of the source. The rule behind the calls is not given here.

Assays:
Mus musculus [1] = assay: Anti-rheumatic activity in DBA1 mouse semi-therapeutic collagen induced arthritis model assessed as mild cartilaginous change like proteoglycan loss at 30 mg/kg/day, ip QD dosed during day 21 to day 36 post immunization by Safranin O staining analysis; assay type: functional, organism-based; conditions: time 16.0 day
In short: (§1)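 Right fore and hind paws from collagen-induced arthritic DBA1 mice (treated day 21–36, sacrificed day 37) paraffin-sectioned and stained with Safranin O to detect proteoglycan/glycosaminoglycan loss in articular cartilage.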

Rattus norvegicus [2] = assay: Antiinflammatory activity in Wistar rat assessed as inhibition of FCA-induced paw inflammation at 30 mg/kg/day, ip for 5 days measured 2 hrs after FCA challenge relative to control; assay type: functional; conditions: 120 h, time 5 day
In short: (§2)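 Male Wistar rats (200–225 g) randomized by paw volume, n = 6. Test agent i.p. daily for 5 days or reference oral on day 5; 1 h after dosing on day 5, 100 μg M. tuberculosis in 50 μl IFA injected sub-plantar into both hind paws. Paw volume plethysmometry at 2, 6, 24 h; % inhibition versus vehicle disease control.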

THP-1 [3] = assay: Inhibition of LPS-stimulated TNFalpha production in PMA-activated human THP-1 cells pre-incubated for 24 hrs before LPS-stimulation and measured after 4 hrs post LPS challenge by ELISA; assay type: functional, cell-based; conditions: time 28.0 hrs
In short: (§3)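 THP-1 cells, 10,000/well, differentiated with 32 nM PMA for 24 h, medium replaced and rested 24 h, then compound 24 h before LPS: 10 ng/ml for 4 h (TNF-α) or 100 ng/ml for 8 h (IL-6). Conditioned medium assayed by human ELISA at 450 nm; mean ± SD, n = 3; IC50 from dose–response.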

THP-1 [4] = assay: Cytotoxicity in human THP-1 cells at 100 to 100000 nM incubated for 24 hrs by SRB assay; assay type: toxicity, cell-based; conditions: thp-1, 24 h, 100 µM, dose 100-100000 nM
In short: (§4)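 RAW 264.7 (DMEM) or THP-1 (RPMI-1640) cells, 10% FBS, seeded 10,000/well and exposed 24 h to compound in DMSO over 100–100000 nM. SRB staining, absorbance 530 nm; % survival relative to untreated cells, mean ± SD, n = 3.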

[5] = Toxicity in DBA1 mouse semi-therapeutic collagen induced arthritis model assessed as thymus weight at 30 mg/kg/day, ip QD dosed during day 21 to day 36 post immunization (reference value: 12.20 +/- 1.5 mg); assay type: organism-based; conditions: in vivo, 384 h, time 16 day
[6] = Toxicity in DBA1 mouse semi-therapeutic collagen induced arthritis model assessed as spleen weight at 30 mg/kg/day, ip QD dosed during day 21 to day 36 post immunization (reference value: 226.4 +/- 11.03 mg); assay type: organism-based; conditions: in vivo, 384 h, time 16 day
Rattus norvegicus [7] = assay: Antiinflammatory activity in Wistar rat assessed as inhibition of FCA-induced paw inflammation at 30 mg/kg/day, ip for 5 days and measured 24 hrs after FCA challenge relative to control; assay type: functional; conditions: 120 h, time 5 day; in short: as §2
Rattus norvegicus [8] = assay: Antiinflammatory activity in Wistar rat assessed as inhibition of FCA-induced paw inflammation at 30 mg/kg/day, ip for 5 days and measured 6 hrs after FCA challenge relative to control; assay type: functional; conditions: 120 h, time 5 day; in short: as §2
THP-1 [9] = assay: Inhibition of LPS-stimulated IL6 production in PMA-activated human THP-1 cells pre-incubated for 24 hrs before LPS-stimulation and measured after 8 hrs post LPS challenge by ELISA; assay type: functional, cell-based; conditions: time 32.0 hrs; in short: as §3
RAW264.7 [10] = assay: Cytotoxicity in mouse RAW264.7 cells at 100 to 100000 nM incubated for 24 hrs by SRB assay; assay type: toxicity, cell-based; conditions: raw264.7, 24 h, 100 µM, dose 100-100000 nM; in short: as §4
RAW264.7 [11] = assay: Inhibition of LPS-stimulated NO production in mouse RAW264.7 cells pre-incubated for 24 hrs before LPS-stimulation and measured after 24 hrs post LPS challenge by Griess assay; assay type: functional, cell-based; conditions: time 48.0 hrs
In short: (§5)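 RAW 264.7 cells (1 million) in 24-well plates, 24 h settle, compound 24 h, then LPS 100 ng/ml for 24 h. Medium nitrite measured with Griess reagent (1% sulfanilamide, 0.1% naphthylethylenediamine in 2.5% phosphoric acid), 10 min room temperature, absorbance 570 nm, quantified against sodium nitrite standard curve; mean ± SD, n = 3.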

Mus musculus [12] = assay: (§6) Anti-rheumatic activity in DBA1 mouse semi-therapeutic collagen induced arthritis model assessed as inhibition of IL6 level in paw tissues at 30 mg/kg/day, ip QD dosed during day 21 to day 36 post immunization by ELISA analysis; assay type: functional; conditions: 384 h, time 16 day
In short: (§7)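 Female DBA1 mice (6–8 weeks) immunized intradermally at tail base on day 0 with bovine type II collagen in CFA, boosted day 21 with collagen in IFA, LPS 50 μg i.p. day 28; dosed day 21–36 (n = 6/group). Day 37 left paws frozen, pulverized in liquid nitrogen, homogenized in T-PER, spun 500 g 10 min 4 °C; supernatant IL-6 by ELISA, normalized per mg protein.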

RAW264.7 [13] = assay: Inhibition of LPS-stimulated NO production in mouse RAW264.7 cells at 10 uM pre-incubated for 24 hrs before LPS-stimulation and measured after 24 hrs post LPS challenge by Griess assay; assay type: functional; conditions: time 48 hrs; in short: as §5
Mus musculus [14] = assay: as §6, with “histopathological changes (cartilage erosion, synovial hyperplasia and inflammation)” for “IL6 level in paw tissues”, “hematoxylin and eosin staining based” for “ELISA”; assay type: functional; conditions: DBA1, 384 h, time 16 day
In short: (§8)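 Histopathology in collagen II/CFA-immunized DBA1 mice (day 21 boost, day 28 LPS i.p.), treated day 21–36, n = 6. Right fore and hind paws taken at sacrifice on day 37, paraffin-embedded, sectioned, H&E-stained and scored for cartilage erosion, synovial hyperplasia, pannus and cell infiltration.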

[15] = Toxicity in DBA1 mouse semi-therapeutic collagen induced arthritis model assessed as change in body weight at 30 mg/kg/day, ip QD dosed during day 21 to day 36 post immunization (reference value: -25.03 +/- 5.22%); assay type: organism-based; conditions: in vivo, 384 h, time 16 day
Mus musculus [16] = assay: Anti-rheumatic activity in DBA1 mouse semi-therapeutic collagen induced arthritis model assessed as inhibition of clinical arthritic scores at 30 mg/kg/day, ip QD dosed during day 21 to day 36 post immunization by hematoxylin and eosin staining based analysis; assay type: functional; conditions: DBA1, 384 h, time 16 day
In short: (§9)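 Collagen-induced arthritis in female DBA1 mice: collagen II/CFA intradermal at tail base day 0, collagen/IFA boost day 21, LPS 50 μg i.p. day 28; once-daily dosing day 21 to 36, six per group. Arthritic clinical scores followed daily from day 28 to 37; mean ± SEM versus vehicle-treated disease control.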

Rattus norvegicus [17] = assay: Antiinflammatory activity in Wistar rat assessed as inhibition of FCA-induced paw inflammation at 1 mg/kg/day, po […] measured 2 hrs after FCA challenge relative to control; assay type: functional; in short: as §2
Mus musculus [18] = assay: Anti-rheumatic activity in DBA1 mouse semi-therapeutic collagen induced arthritis model assessed as inhibition of IL6 level in paw tissues at 0.1 mg/kg/day, po QD dosed during day 21 to day 36 post immunization by ELISA analysis; assay type: functional; conditions: 384 h, time 16 day; in short: as §7
Rattus norvegicus [19] = assay: Antiinflammatory activity in Wistar rat assessed as inhibition of FCA-induced paw inflammation at 1 mg/kg/day, […] measured 24 hrs after FCA challenge relative to control; assay type: functional; conditions: route po; in short: as §2
[20] = Toxicity in DBA1 mouse semi-therapeutic collagen induced arthritis model assessed as spleen weight at 0.1 mg/kg/day, po QD dosed during day 21 to day 36 post immunization (reference value: 226.4 +/- 11.03 mg); assay type: organism-based; conditions: in vivo, 384 h, time 16 day
Mus musculus [21] = assay: (§10) Anti-rheumatic activity in DBA1 mouse semi-therapeutic collagen induced arthritis model assessed as inhibition of clinical arthritic scores at 0.1 mg/kg/day, po QD dosed during day 21 to day 36 post immunization by hematoxylin and eosin staining based analysis; assay type: functional; conditions: DBA1, 384 h, time 16 day; in short: as §9
[22] = Toxicity in DBA1 mouse semi-therapeutic collagen induced arthritis model assessed as change in body weight at 0.1 mg/kg/day, po QD dosed during day 21 to day 36 post immunization (reference value: -25.03 +/- 5.22%); assay type: organism-based; conditions: in vivo, 384 h, time 16 day
Mus musculus [23] = assay: as §10, with “histopathological changes (cartilage erosion, synovial hyperplasia and inflammation)” for “clinical arthritic scores”; assay type: functional; conditions: DBA1, 384 h, time 16 day; in short: as §8
Rattus norvegicus [24] = assay: Antiinflammatory activity in Wistar rat assessed as inhibition of FCA-induced paw inflammation at 1 mg/kg/day, po […] measured 6 hrs after FCA challenge relative to control; assay type: functional; in short: as §2
Mus musculus [25] = assay: Anti-rheumatic activity in DBA1 mouse semi-therapeutic collagen induced arthritis model assessed as mild cartilaginous change like proteoglycan loss at 0.1 mg/kg/day, po QD dosed during day 21 to day 36 post immunization by Safranin O staining analysis; assay type: functional, organism-based; conditions: time 16.0 day; in short: as §1
[26] = Toxicity in DBA1 mouse semi-therapeutic collagen induced arthritis model assessed as thymus weight at 0.1 mg/kg/day, po QD dosed during day 21 to day 36 post immunization (reference value: 12.20 +/- 1.5 mg); assay type: organism-based; conditions: in vivo, 384 h, time 16 day

CN1CCc2c(c3ccccc3n2Cc2ccc(C(=O)NO)cc2)C1 [TUBASTATIN A]
Activity (Mus musculus [1]): Active
inhibition in vivo at 30 mg/kg/day (Rattus norvegicus [2]): 71.9%
inhibition (THP-1 [3]): Dose-Dependent Effect
Activity (THP-1 [4]): Non-Toxic
Activity [5]: 17.5 mg
Activity [6]: 182 mg
inhibition in vivo at 30 mg/kg/day (Rattus norvegicus [7]): 38.6%
inhibition in vivo at 30 mg/kg/day (Rattus norvegicus [8]): 40.3%
inhibition (THP-1 [9]): Dose-Dependent Effect
Activity (RAW264.7 [10]): Non-Toxic
inhibition (RAW264.7 [11]): Dose-Dependent Effect
inhibition in vivo at 30 mg/kg/day (Mus musculus [12]): 59%
inhibition at 10 µM (RAW264.7 [13]): 66%
inhibition in vivo at 30 mg/kg/day (Mus musculus [14]): 71%
Activity [15]: -1.07%
inhibition in vivo at 30 mg/kg/day (Mus musculus [16]): 73%

C[C@@H]1C[C@H]2[C@@H]3CCC4=CC(=O)C=C[C@]4(C)[C@@]3(F)[C@@H](O)C[C@]2(C)[C@@]1(O)C(=O)CO [DEXAMETHASONE]
inhibition in vivo at 1 mg/kg/day (Rattus norvegicus [17]): 65.4%
inhibition in vivo at 0.1 mg/kg/day (Mus musculus [18]): 66%
inhibition in vivo at 1 mg/kg/day (Rattus norvegicus [19]): 49.5%
Activity [20]: 52.5 mg
inhibition in vivo at 0.1 mg/kg/day (Mus musculus [21]): 92%
Activity [22]: -13.9%
inhibition in vivo at 0.1 mg/kg/day (Mus musculus [23]): 100%
inhibition in vivo at 1 mg/kg/day (Rattus norvegicus [24]): 90.5%
inhibition at 10 µM (RAW264.7 [13]): 36%
Activity (Mus musculus [25]): Active
Activity [26]: 6.5 mg
